Results on 5 molecules are retold here after ChEMBL document CHEMBL1137400, “Dopamine/serotonin receptor ligands. 13: Homologization of a benzindoloazecine-type dopamine receptor antagonist modulates the affinities for dopamine D(1)-D(5) receptors” (J Med Chem, 2006).

For one assay, the target named is D(3) dopamine receptor (Homo sapiens, UniProt P35462). Briefly: Displacement of [3H]spiperone from human D3 receptor expressed in CHO cells. The assay is classed as cell-based. The method in brief: (§1)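 Human D2L or D3 receptors stably expressed in CHO cells; [3H]spiperone displacement in 96-well format. Incubation 90 min at 27 °C, ended by rapid filtration. IC50 was converted to Ki by Cheng-Prusoff. At least two independent experiments, each run in triplicate.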
D(3) dopamine receptor, sequence (P35462 whole entry): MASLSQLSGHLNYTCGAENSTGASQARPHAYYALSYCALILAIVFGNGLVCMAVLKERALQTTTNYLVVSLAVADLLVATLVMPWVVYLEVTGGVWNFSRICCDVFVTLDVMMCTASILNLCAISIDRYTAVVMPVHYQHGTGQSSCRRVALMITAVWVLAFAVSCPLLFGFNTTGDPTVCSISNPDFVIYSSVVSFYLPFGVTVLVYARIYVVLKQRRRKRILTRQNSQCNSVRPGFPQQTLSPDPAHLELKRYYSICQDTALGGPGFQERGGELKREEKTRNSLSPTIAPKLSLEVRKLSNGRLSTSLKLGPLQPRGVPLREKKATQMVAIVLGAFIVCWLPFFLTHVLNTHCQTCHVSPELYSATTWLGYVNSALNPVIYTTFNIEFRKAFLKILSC

Another assay deals with T1, D(4) dopamine receptor (Homo sapiens, UniProt P21917).
T1 sequence (P21917 whole entry): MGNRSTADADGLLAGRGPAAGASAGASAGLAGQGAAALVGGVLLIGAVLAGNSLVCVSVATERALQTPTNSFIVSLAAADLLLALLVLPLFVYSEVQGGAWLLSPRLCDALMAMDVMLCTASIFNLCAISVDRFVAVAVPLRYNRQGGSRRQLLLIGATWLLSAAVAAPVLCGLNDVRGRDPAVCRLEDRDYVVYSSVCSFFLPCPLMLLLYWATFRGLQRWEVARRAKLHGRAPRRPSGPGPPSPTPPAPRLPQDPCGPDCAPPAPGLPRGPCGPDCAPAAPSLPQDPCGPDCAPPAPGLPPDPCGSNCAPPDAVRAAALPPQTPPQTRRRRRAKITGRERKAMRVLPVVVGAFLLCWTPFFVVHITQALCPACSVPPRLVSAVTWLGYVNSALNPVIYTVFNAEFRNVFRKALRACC
The experiment in a line: (§2) Displacement of [3H]spiperone from human D4 dopamine receptor expressed in CHO cells. The assay is classed as cell-based. The method in brief: (§3)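 Human cloned receptors stably expressed: D1 in HEK293 cells with [3H]SCH 23390, and D4.4 in CHO cells with [3H]spiperone. Radioligand displacement was run in 96-well format, incubated 90 min at 27 °C and stopped by rapid filtration. At least two independent experiments, each in triplicate. Ki was calculated from IC50 by Cheng–Prusoff. "No activity" means under 70% displacement at 10^-5 M.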

Assay [1] concerns the target T2, D(1A) dopamine receptor (Homo sapiens, UniProt P21728). Briefly: Displacement of [3H]SCH 23390 from human D1 dopamine receptor expressed in HEK293 cells. Format: cell-based. The method in brief: as §3
Assay [2] has as its target T3, D(2) dopamine receptor (Homo sapiens, UniProt P14416). The experiment in a line: Activity at human D2L dopamine receptor expressed in HEK293 cells by calcium fluorescence assay. The assay is classed as functional, cell-based.
Assay [3] addresses T4, D(1B) dopamine receptor (Homo sapiens, UniProt P21918). Briefly: Displacement of [3H]SCH 23390 from human D5 dopamine receptor expressed in HEK293 cells. Format: cell-based. The procedure, abridged:
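Radioligand binding with [3H]SCH 23390 on human D5 stably expressed in HEK293 cells, in 96-well format. Incubation 90 min at 27 °C, stopped by rapid filtration. Ki was calculated from IC50 by Cheng-Prusoff. At least two independent experiments, each in triplicate.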

The target in assay [4] is T2, D(1A) dopamine receptor. Briefly: Activity at human D1 dopamine receptor expressed in HEK293 cells by calcium fluorescence assay. The assay is classed as functional, cell-based. The procedure, abridged:
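Human D1 stably expressed in HEK293 cells. Intracellular Ca2+ was read by fluorescence. Compounds were first checked for any Ca2+ rise on their own, then tested for concentration-dependent suppression of the signal induced by the agonist SKF 38393. Ki was taken from the sigmoidal inhibition curve. Means of three experiments of six values each (±SEM), or of two experiments.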

Assay [5] deals with T4, D(1B) dopamine receptor. The experiment in a line: Activity at human D5 dopamine receptor expressed in HEK293 cells by calcium fluorescence assay. Format: functional, cell-based.
For assay [6], the target named is T5, D(4) dopamine receptor (Homo sapiens) (UniProt P21917).
T5 sequence (whole entry): T1 sequence (P21917 whole entry)
The assay is described as §2. The assay is classed as cell-based. The procedure, abridged:
as §3

Assay [7] addresses T3, D(2) dopamine receptor. The experiment in a line: Displacement of [3H]spiperone from human D2L dopamine receptor expressed in CHO cells. Format: cell-based. The method in brief: as §1
Background: Loss of bound radioactivity is the signal in a displacement assay; it reports binding, not function.

Each structure is given as a SMILES string. Calls of active or inactive are those of the source. The calls are words filed in the database; no cut-off is given here.

T3 sequence (P14416 whole entry): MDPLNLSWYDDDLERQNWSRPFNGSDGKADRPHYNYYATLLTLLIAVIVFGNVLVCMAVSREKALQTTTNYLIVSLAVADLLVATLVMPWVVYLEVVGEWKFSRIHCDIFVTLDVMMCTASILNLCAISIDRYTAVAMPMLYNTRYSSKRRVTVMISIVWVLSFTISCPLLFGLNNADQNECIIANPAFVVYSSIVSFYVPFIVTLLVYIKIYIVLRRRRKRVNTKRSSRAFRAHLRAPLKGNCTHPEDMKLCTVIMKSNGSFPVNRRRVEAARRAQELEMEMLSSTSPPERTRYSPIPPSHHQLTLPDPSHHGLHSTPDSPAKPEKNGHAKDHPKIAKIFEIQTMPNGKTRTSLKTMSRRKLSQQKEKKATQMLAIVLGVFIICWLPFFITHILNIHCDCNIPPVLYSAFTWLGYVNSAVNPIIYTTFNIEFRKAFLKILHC
T2 sequence (P21728 whole entry): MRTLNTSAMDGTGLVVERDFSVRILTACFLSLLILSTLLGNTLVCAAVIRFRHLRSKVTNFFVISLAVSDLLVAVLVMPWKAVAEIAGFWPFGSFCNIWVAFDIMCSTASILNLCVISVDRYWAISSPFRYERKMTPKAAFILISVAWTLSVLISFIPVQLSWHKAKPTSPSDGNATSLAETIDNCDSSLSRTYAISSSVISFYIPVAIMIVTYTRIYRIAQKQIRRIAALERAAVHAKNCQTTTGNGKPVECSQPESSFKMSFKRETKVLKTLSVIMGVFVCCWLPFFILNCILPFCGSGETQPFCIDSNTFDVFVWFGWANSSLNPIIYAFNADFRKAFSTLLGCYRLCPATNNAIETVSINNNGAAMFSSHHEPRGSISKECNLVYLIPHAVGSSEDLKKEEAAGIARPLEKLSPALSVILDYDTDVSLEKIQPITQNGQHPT
T4 sequence (P21918 whole entry): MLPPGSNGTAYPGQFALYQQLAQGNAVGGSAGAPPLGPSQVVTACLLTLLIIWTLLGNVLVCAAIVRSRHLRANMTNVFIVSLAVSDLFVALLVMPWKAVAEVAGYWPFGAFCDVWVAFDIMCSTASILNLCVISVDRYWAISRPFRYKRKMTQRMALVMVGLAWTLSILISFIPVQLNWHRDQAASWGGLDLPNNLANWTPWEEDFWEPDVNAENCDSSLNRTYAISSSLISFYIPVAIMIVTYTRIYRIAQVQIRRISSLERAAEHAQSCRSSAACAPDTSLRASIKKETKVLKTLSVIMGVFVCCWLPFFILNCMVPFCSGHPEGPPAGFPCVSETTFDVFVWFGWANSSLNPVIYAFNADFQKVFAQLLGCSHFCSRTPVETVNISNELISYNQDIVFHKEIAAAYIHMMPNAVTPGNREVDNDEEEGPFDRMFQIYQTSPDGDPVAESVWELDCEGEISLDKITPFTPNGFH

Regarding `CN1CCc2ccccc2Cc2[nH]c3ccccc3c2CC1`, the Ki came out at 25.9 nM on D(3) dopamine receptor and 108 nM on D(4) dopamine receptor.

As to `c1ccc2c(c1)CCN1CCCc3c([nH]c4ccccc34)C21` (centres undefined), the result on D(1A) dopamine receptor [1], on D(2) dopamine receptor [2], at D(1B) dopamine receptor [3], at D(1A) dopamine receptor [4], at D(1B) dopamine receptor [5] and on D(3) dopamine receptor was inactive. Also, the result (in assay [6]; at D(2) dopamine receptor [7]) was inactive.

For `CN1CCCc2c([nH]c3ccccc23)Cc2ccccc2CC1`, the Ki on D(1A) dopamine receptor [1] turned out to be 163 nM; at D(2) dopamine receptor [2] it was 38 nM; at D(1B) dopamine receptor [3], 92 nM; on D(1A) dopamine receptor [4], 304 nM; on D(1B) dopamine receptor [5], 71.6 nM; on D(3) dopamine receptor it was 521 nM. For the same molecule, the inhibition constant Ki at D(4) dopamine receptor was determined as 184 nM; on D(2) dopamine receptor [7], 143 nM.

Regarding `c1ccc2c(c1)CCCN1CCc3c([nH]c4ccccc34)C21` (centres undefined), the outcome on D(1A) dopamine receptor [1], on D(2) dopamine receptor [2], on D(1B) dopamine receptor [3], on D(1A) dopamine receptor [4], on D(1B) dopamine receptor [5] and on D(3) dopamine receptor was inactive. In addition, the outcome (in assay [6]; on D(2) dopamine receptor [7]) was inactive.

On to `CN1CCCc2ccccc2Cc2[nH]c3ccccc3c2CC1`, for which the Ki on D(1A) dopamine receptor [1] is 2.2 nM; at D(2) dopamine receptor [2], 1.5 nM; at D(1B) dopamine receptor [3], 0.61 nM; at D(1A) dopamine receptor [4], 2.8 nM; at D(1B) dopamine receptor [5], 2.8 nM; at D(3) dopamine receptor, 278 nM. Further, the inhibition constant Ki on D(4) dopamine receptor is 98.4 nM; on D(2) dopamine receptor [7], 14.5 nM.

One may read the Ki as a measure of affinity in units of concentration, obtained from inhibition or displacement.
